{"source": "ChEMBL document CHEMBL1123408", "about": "“Influence of alkyl-chain fluorination on the action of mammary tumor inhibiting 2,3-bis(hydroxyphenyl)butanes and 2,3-bis(hydroxyphenyl)but-2-enes” (1986)", "key": {"[1]": {"target": "T1, Estrogen receptor (Mus musculus) (UniProt O08537+P19785)", "T1 sequence (O08537 whole entry, looked up)": "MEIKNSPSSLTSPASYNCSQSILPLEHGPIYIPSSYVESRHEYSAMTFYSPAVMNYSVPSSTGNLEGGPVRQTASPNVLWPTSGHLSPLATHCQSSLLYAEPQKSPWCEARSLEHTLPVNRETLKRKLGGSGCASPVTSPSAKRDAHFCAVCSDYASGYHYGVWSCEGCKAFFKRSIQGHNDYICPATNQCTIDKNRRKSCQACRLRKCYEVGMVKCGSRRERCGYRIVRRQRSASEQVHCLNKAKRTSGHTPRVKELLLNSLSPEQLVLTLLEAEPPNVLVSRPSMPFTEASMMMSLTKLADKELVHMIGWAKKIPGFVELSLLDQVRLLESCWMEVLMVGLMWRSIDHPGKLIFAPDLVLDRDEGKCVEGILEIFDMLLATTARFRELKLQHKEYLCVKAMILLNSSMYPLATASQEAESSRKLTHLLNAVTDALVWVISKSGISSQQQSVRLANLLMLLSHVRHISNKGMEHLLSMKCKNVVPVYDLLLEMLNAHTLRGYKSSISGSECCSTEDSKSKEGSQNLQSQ", "T1 sequence (P19785 whole entry, looked up)": "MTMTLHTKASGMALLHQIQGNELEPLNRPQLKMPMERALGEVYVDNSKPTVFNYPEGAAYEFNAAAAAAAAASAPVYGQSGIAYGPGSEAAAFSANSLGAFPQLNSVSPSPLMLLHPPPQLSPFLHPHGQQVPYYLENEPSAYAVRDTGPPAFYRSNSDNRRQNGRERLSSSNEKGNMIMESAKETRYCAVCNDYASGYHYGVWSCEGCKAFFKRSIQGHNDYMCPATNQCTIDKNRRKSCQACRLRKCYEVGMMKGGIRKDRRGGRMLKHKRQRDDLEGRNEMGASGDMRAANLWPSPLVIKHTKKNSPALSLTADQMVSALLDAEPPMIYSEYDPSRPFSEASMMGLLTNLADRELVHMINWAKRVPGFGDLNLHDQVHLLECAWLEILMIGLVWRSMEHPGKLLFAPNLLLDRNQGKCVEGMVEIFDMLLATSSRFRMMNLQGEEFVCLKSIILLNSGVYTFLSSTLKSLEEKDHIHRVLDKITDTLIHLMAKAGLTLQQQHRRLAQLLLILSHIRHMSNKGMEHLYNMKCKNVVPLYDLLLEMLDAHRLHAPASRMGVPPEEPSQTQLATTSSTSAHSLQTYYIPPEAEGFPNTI", "experiment": "Uterotrophic effect in mice at 1 ug dose", "format": "functional, tissue-based", "set-up": "unit not given here", "settings": "Uterus", "method_in_brief": "(§1)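 Immature female NMRI mice, 20 days old, 10 per group, given daily sc injections of 0.1 mL olive oil solution for 3 days. Uteri removed 24 h after the last dose, fixed in Bouin's solution, washed, dried and weighed. Antiestrogenic testing measured inhibition of estrone-stimulated uterine growth.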"}, "[2]": {"target": "T1, Estrogen receptor (Mus musculus)", "experiment": "Uterotrophic effect in mice at 10 ug dose", "format": "functional, tissue-based", "set-up": "unit not given here", "settings": "Uterus", "method_in_brief": "as §1"}, "[3]": {"target": "T1, Estrogen receptor (Mus musculus)", "experiment": "(§2) Uterotrophic effect in mice at 100 ug dose", "format": "functional, tissue-based", "settings": "Uterus", "method_in_brief": "as §1"}, "[4]": {"target": "T1, Estrogen receptor (Mus musculus)", "experiment": "Uterotrophic effect in BD2F mice bearing transplantable hormone dependent MXT at 13.84 mg dose", "format": "functional, tissue-based", "method_in_brief": "(§3)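 MXT-bearing female BD2F1 mice (10 per group) dosed sc in olive oil three times weekly for 6 weeks from the day after tumor transplantation. Uteri excised at sacrifice and dry weight determined; values given as mean ± SD.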"}, "[5]": {"target": "T1, Estrogen receptor (Mus musculus)", "experiment": "Uterotrophic effect in mice at 0.1 ug dose", "format": "functional, tissue-based", "set-up": "unit not given here", "settings": "Uterus", "method_in_brief": "as §1"}, "[6]": {"target": "T1, Estrogen receptor (Mus musculus)", "experiment": "Uterotrophic effect in mice at 500 ug dose", "format": "functional, tissue-based", "set-up": "unit not given here", "settings": "Uterus", "method_in_brief": "as §1"}, "[7]": {"target": "T1, Estrogen receptor (Mus musculus)", "experiment": "Anti-uterotrophic effect in mice at 5 ug dose", "format": "functional", "method_in_brief": "(§4)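 Immature female NMRI mice, 20 days old (14.5 ± 1.2 g), randomized into groups of 10. Each received a daily sc injection of compound in 0.1 mL olive oil for 3 days, given together with estrone. Uteri were taken 24 h after the last injection, fixed in Bouin's solution, washed, dried and weighed. The read-out was inhibition of estrone-stimulated uterine growth.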"}, "[8]": {"target": "T1, Estrogen receptor (Mus musculus)", "experiment": "(§5) Uterotrophic effect in mice at 0 ug dose", "format": "functional, tissue-based", "set-up": "unit not given here", "settings": "Uterus", "method_in_brief": "as §1"}, "[9]": {"target": "T1, Estrogen receptor (Mus musculus)", "experiment": "Uterotrophic effect in mice at 25 ug dose", "format": "functional, tissue-based", "set-up": "unit not given here", "settings": "Uterus", "method_in_brief": "as §1"}, "[10]": {"target": "T1, Estrogen receptor (Mus musculus)", "experiment": "Anti-uterotrophic effect in mice at 25 ug dose", "format": "functional", "method_in_brief": "as §4"}, "[11]": {"species_on_record": "Mus musculus", "experiment": "Relative average tumor wet weight in treated compared to untreated mice at 13.84 mg dose", "format": "functional", "method_in_brief": "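MXT mammary tumor pieces of 1-2 mm³ from syngeneic donors were implanted sc by trocar into female BD2F₁ mice aged 8-10 weeks (20.0 ± 1.7 g), groups of 10. From the next day, compound in olive oil was given sc three times weekly for 6 weeks. Tumor wet weight was measured at the end and expressed as % T/C.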"}, "[12]": {"target": "T1, Estrogen receptor (Mus musculus)", "experiment": "Uterotrophic effect in mice at 1000 ug dose", "format": "functional, tissue-based", "settings": "Uterus", "method_in_brief": "as §1"}, "[13]": {"target": "T1, Estrogen receptor (Mus musculus)", "experiment": "as §5", "format": "functional, tissue-based", "set-up": "unit not given here", "settings": "Uterus", "method_in_brief": "as §1", "remark": "listed apart in the source"}, "[14]": {"target": "T1, Estrogen receptor (Mus musculus)", "experiment": "Uterotrophic effect in mice at 5 ug dose", "format": "functional, tissue-based", "settings": "Uterus", "method_in_brief": "as §1"}, "[15]": {"target": "T1, Estrogen receptor (Mus musculus)", "experiment": "Uterotrophic effect in BD2F mice bearing transplantable hormone dependent MXT at 2.77 mg dose", "format": "functional, tissue-based", "method_in_brief": "as §3"}, "[16]": {"target": "T1, Estrogen receptor (Mus musculus)", "experiment": "as §2", "format": "functional, tissue-based", "set-up": "unit not given here", "settings": "Uterus", "method_in_brief": "as §1"}, "[17]": {"species_on_record": "Mus musculus", "experiment": "Relative average tumor wet weight in treated compared to untreated mice at 2.77 mg dose", "format": "functional", "method_in_brief": "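Syngeneic female BD2F1 mice (8–10 weeks) received sc trocar implants of 1–2-mm³ MXT tumor pieces, 10 per group. Treatment began the next day: sc doses in olive oil (solution or suspension), three times weekly for 6 weeks. Tamoxifen-treated control group included. Tumor wet weight measured at sacrifice; expressed as % T/C versus untreated controls.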"}, "[18]": {"target": "T1, Estrogen receptor (Mus musculus)", "settings": "Uterus"}, "[19]": {"target": "T1, Estrogen receptor (Mus musculus)", "settings": "Uterus", "remark": "listed apart in the source"}, "[20]": {"target": "T1, Estrogen receptor (Mus musculus)"}, "[21]": {"target": "T1, Estrogen receptor (Mus musculus)", "remark": "listed apart in the source"}, "[22]": {"target": "T1, Estrogen receptor (Mus musculus)", "remark": "listed apart in the source"}, "[23]": {"target": "T1, Estrogen receptor (Mus musculus)", "settings": "Uterus", "remark": "listed apart in the source"}, "[24]": {"target": "T1, Estrogen receptor (Mus musculus)", "remark": "listed apart in the source"}, "[25]": {"target": "T1, Estrogen receptor (Mus musculus)", "settings": "Uterus", "remark": "listed apart in the source"}, "[26]": {"target": "T1, Estrogen receptor (Mus musculus)", "settings": "Uterus", "remark": "listed apart in the source"}, "[27]": {"target": "T1, Estrogen receptor (Mus musculus)", "settings": "Uterus", "remark": "listed apart in the source"}, "[28]": {"target": "T1, Estrogen receptor (Mus musculus)", "settings": "Uterus", "remark": "listed apart in the source"}, "[29]": {"target": "T1, Estrogen receptor (Mus musculus)", "remark": "listed apart in the source"}, "[30]": {"target": "T1, Estrogen receptor (Mus musculus)", "settings": "Uterus", "remark": "listed apart in the source"}}, "data": [{"compound": "C[C@H](c1ccc(O)cc1)[C@@H](C)c1ccc(O)cc1", "values": [{"measurement": "Effect", "setting": "[1]", "value": 22.6}, {"measurement": "Effect", "setting": "[2]", "value": 28}, {"measurement": "Effect", "setting": "[3]", "value": 42.2}, {"measurement": "Uterus effect", "setting": "[4]", "value": 77.6}, {"measurement": "Effect", "setting": "[5]", "value": 17.7}, {"measurement": "Effect", "setting": "[6]", "value": 56.5}, {"measurement": "inhibition", "setting": "[7]", "value": 23.8, "unit": "%"}, {"measurement": "Effect", "setting": "[8]", "value": 14.8}, {"measurement": "Effect", "setting": "[9]", "value": 36}, {"measurement": "inhibition", "setting": "[10]", "value": 14.1, "unit": "%"}, {"measurement": "TC", "setting": "[11]", "value": 23.1, "unit": "%"}, {"measurement": "Effect", "setting": "[12]", "value": 34.8}, {"measurement": "Effect", "setting": "[13]", "value": 11.8}, {"measurement": "Effect", "setting": "[14]", "value": 33.6}, {"measurement": "Uterus effect", "setting": "[15]", "value": 79.9}, {"measurement": "Effect", "setting": "[16]", "value": 45.1}, {"measurement": "TC", "setting": "[17]", "value": 68.5, "unit": "%"}]}, {"compound": "C[C@]12CC[C@@H]3c4ccc(O)cc4CC[C@H]3[C@@H]1CCC2=O", "values": [{"measurement": "Effect", "setting": "[18]", "value": 45.6}, {"measurement": "Effect", "setting": "[19]", "value": 46.8}, {"measurement": "Effect", "setting": "[20]", "value": 41.8}, {"measurement": "Effect", "setting": "[21]", "value": 39.5}, {"measurement": "Effect", "setting": "[22]", "value": 39.5}, {"measurement": "Effect", "setting": "[23]", "value": 46.8}, {"measurement": "Effect", "setting": "[24]", "value": 39.3}, {"measurement": "Effect", "setting": "[25]", "value": 46.6}, {"measurement": "Effect", "setting": "[26]", "value": 46.4}, {"measurement": "Effect", "setting": "[27]", "value": 47.3}, {"measurement": "Effect", "setting": "[28]", "value": 49}, {"measurement": "Effect", "setting": "[29]", "value": 39.5}, {"measurement": "Effect", "setting": "[30]", "value": 39.8}]}]}
